Test system: not listed separately
Assay: Therapeutic index, ratio of IC50 for human BJ cells to IC50 for paclitaxel-resistant human K562 cells
Type: cell-based
Settings: BJ cells versus paclitaxel-resistant K562 cells, read-out: Ratio IC50

`CC(C)[C@@H]1CC[C@]2(C(=O)O)CC[C@]3(C)[C@H](CC[C@@H]4[C@@]5(C)CC(Br)(Br)C(=O)C(C)(C)[C@@H]5CC[C@]43C)[C@@H]12` and `CC(C)[C@@H]1CC[C@]2(C(=O)O)CC[C@]3(C)[C@H](CC[C@@H]4[C@@]5(C)CC(Br)C(=O)C(C)(C)[C@@H]5CC[C@]43C)[C@@H]12` (mixture of isomers) cannot be ordered by selectivity ratio: > 10 for the first, > 10 for the second.

`C=C(C)[C@@H]1CC[C@]2(C(=O)O)CC[C@]3(C)[C@H](CC[C@@H]4[C@@]5(C)C/C(=C/O)C(=O)C(C)(C)[C@@H]5CC[C@]43C)[C@@H]12` gave a selectivity ratio of 4.4.

Test system: K562
Assay: Cytotoxicity against human K562 cells after 72 hrs by MTT assay
Type: functional, cell-based
Settings: K562, 72 h
Outline: (§1)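 Cells seeded at 2500–30,000 per well according to cell type and pre-incubated 24 h at 37 °C, 5% CO2. Four-fold dilutions of compounds dissolved in 10% DMSO were added at time zero, in quadruplicate, then incubated 72 h. MTT was added for a further 1–4 h and formazan dissolved in 10% aq SDS (pH 5.5) overnight at 37 °C. OD was read at 540 nm. Survival was taken as % of mean control OD, and IC50 was read from dose-response curves.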

Compared with `CC(C)[C@@H]1CC[C@]2(C(=O)O)CC[C@]3(C)[C@H](CC[C@@H]4[C@@]5(C)CC(Br)(Br)C(=O)C(C)(C)[C@@H]5CC[C@]43C)[C@@H]12`, `CC(C)[C@@H]1CC[C@]2(C(=O)O)CC[C@]3(C)[C@H](CC[C@@H]4[C@@]5(C)CC(Br)C(=O)C(C)(C)[C@@H]5CC[C@]43C)[C@@H]12` (mixture of isomers) is 1.8-fold higher in IC50: 0.9 µM for the first, 1.6 µM for the second. The first is the more potent here.

For `C=C(C)[C@@H]1CC[C@]2(C(=O)O)CC[C@]3(C)[C@H](CC[C@@H]4[C@@]5(C)C/C(=C/O)C(=O)C(C)(C)[C@@H]5CC[C@]43C)[C@@H]12`, the IC50 was 8.4 µM.

Test system: BJ
Assay: Cytotoxicity against human BJ cells after 72 hrs by MTT assay
Type: cell-based
Settings: not given
Outline: as §1

`CC(C)[C@@H]1CC[C@]2(C(=O)O)CC[C@]3(C)[C@H](CC[C@@H]4[C@@]5(C)CC(Br)(Br)C(=O)C(C)(C)[C@@H]5CC[C@]43C)[C@@H]12` and `CC(C)[C@@H]1CC[C@]2(C(=O)O)CC[C@]3(C)[C@H](CC[C@@H]4[C@@]5(C)CC(Br)C(=O)C(C)(C)[C@@H]5CC[C@]43C)[C@@H]12` (mixture of isomers) are within 1.5-fold of each other in IC50: 13.3 µM for the first, 17.8 µM for the second.

With `C=C(C)[C@@H]1CC[C@]2(C(=O)O)CC[C@]3(C)[C@H](CC[C@@H]4[C@@]5(C)C/C(=C/O)C(=O)C(C)(C)[C@@H]5CC[C@]43C)[C@@H]12` the IC50 was 55.5 µM.

Test system: K562
Assay: Cytotoxicity against human paclitaxel resistant K562 cells after 72 hrs by MTT assay
Type: functional, cell-based
Settings: K562, 72 h
Outline: as §1

First: CC(C)[C@@H]1CC[C@]2(C(=O)O)CC[C@]3(C)[C@H](CC[C@@H]4[C@@]5(C)CC(Br)(Br)C(=O)C(C)(C)[C@@H]5CC[C@]43C)[C@@H]12
Second: CC(C)[C@@H]1CC[C@]2(C(=O)O)CC[C@]3(C)[C@H](CC[C@@H]4[C@@]5(C)CC(Br)C(=O)C(C)(C)[C@@H]5CC[C@]43C)[C@@H]12 (mixture of isomers)
The IC50 of the first is 1.5-fold lower: 1.1 µM for the first, 1.7 µM for the second.

Molecule `C=C(C)[C@@H]1CC[C@]2(C(=O)O)CC[C@]3(C)[C@H](CC[C@@H]4[C@@]5(C)C/C(=C/O)C(=O)C(C)(C)[C@@H]5CC[C@]43C)[C@@H]12` has an IC50 of 12.7 µM.

Test system: HCT-116
Assay: Cytotoxicity against human HCT116 cells after 72 hrs by MTT assay
Type: functional, cell-based
Settings: HCT-116, 72 h
Outline: as §1

First: CC(C)[C@@H]1CC[C@]2(C(=O)O)CC[C@]3(C)[C@H](CC[C@@H]4[C@@]5(C)CC(Br)(Br)C(=O)C(C)(C)[C@@H]5CC[C@]43C)[C@@H]12
Second: CC(C)[C@@H]1CC[C@]2(C(=O)O)CC[C@]3(C)[C@H](CC[C@@H]4[C@@]5(C)CC(Br)C(=O)C(C)(C)[C@@H]5CC[C@]43C)[C@@H]12 (mixture of isomers)
The IC50 of the first is 1.8-fold lower: 2.4 µM for the first, 4.3 µM for the second.

With `C=C(C)[C@@H]1CC[C@]2(C(=O)O)CC[C@]3(C)[C@H](CC[C@@H]4[C@@]5(C)C/C(=C/O)C(=O)C(C)(C)[C@@H]5CC[C@]43C)[C@@H]12` the IC50 was 12.1 µM.

Test system: not listed separately
Assay: Therapeutic index, ratio of IC50 for human MRC5 cells to IC50 for human CCRF-CEM cells
Type: cell-based
Settings: MRC5 cells versus CCRF-CEM cells, read-out: Ratio IC50

First: CC(C)[C@@H]1CC[C@]2(C(=O)O)CC[C@]3(C)[C@H](CC[C@@H]4[C@@]5(C)CC(Br)(Br)C(=O)C(C)(C)[C@@H]5CC[C@]43C)[C@@H]12
Second: CC(C)[C@@H]1CC[C@]2(C(=O)O)CC[C@]3(C)[C@H](CC[C@@H]4[C@@]5(C)CC(Br)C(=O)C(C)(C)[C@@H]5CC[C@]43C)[C@@H]12 (mixture of isomers)
The selectivity ratio of the first is lower: 8 for the first, > 10 for the second.

`C=C(C)[C@@H]1CC[C@]2(C(=O)O)CC[C@]3(C)[C@H](CC[C@@H]4[C@@]5(C)C/C(=C/O)C(=O)C(C)(C)[C@@H]5CC[C@]43C)[C@@H]12` showed a selectivity ratio of 8.5.

Test system: HCT-116
Assay: Cytotoxicity against human p53-deficient HCT116 cells after 72 hrs by MTT assay
Type: functional, cell-based
Settings: HCT-116, 72 h
Outline: as §1

Going from `CC(C)[C@@H]1CC[C@]2(C(=O)O)CC[C@]3(C)[C@H](CC[C@@H]4[C@@]5(C)CC(Br)(Br)C(=O)C(C)(C)[C@@H]5CC[C@]43C)[C@@H]12` to `CC(C)[C@@H]1CC[C@]2(C(=O)O)CC[C@]3(C)[C@H](CC[C@@H]4[C@@]5(C)CC(Br)C(=O)C(C)(C)[C@@H]5CC[C@]43C)[C@@H]12` (mixture of isomers), the IC50 rises from 2.6 µM to 4.1 µM (1.6-fold). The first is the more potent here.

`C=C(C)[C@@H]1CC[C@]2(C(=O)O)CC[C@]3(C)[C@H](CC[C@@H]4[C@@]5(C)C/C(=C/O)C(=O)C(C)(C)[C@@H]5CC[C@]43C)[C@@H]12` gave an IC50 of 13.7 µM.

Test system: CCRF-CEM
Assay: Cytotoxicity against human daunorubicine resistant CEM cells after 72 hrs by MTT assay
Type: functional, cell-based
Settings: not given
Outline: as §1

Compared with `CC(C)[C@@H]1CC[C@]2(C(=O)O)CC[C@]3(C)[C@H](CC[C@@H]4[C@@]5(C)CC(Br)(Br)C(=O)C(C)(C)[C@@H]5CC[C@]43C)[C@@H]12`, `CC(C)[C@@H]1CC[C@]2(C(=O)O)CC[C@]3(C)[C@H](CC[C@@H]4[C@@]5(C)CC(Br)C(=O)C(C)(C)[C@@H]5CC[C@]43C)[C@@H]12` (mixture of isomers) is 1.6-fold higher in IC50: 7 µM for the first, 11.4 µM for the second.

In the case of `C=C(C)[C@@H]1CC[C@]2(C(=O)O)CC[C@]3(C)[C@H](CC[C@@H]4[C@@]5(C)C/C(=C/O)C(=O)C(C)(C)[C@@H]5CC[C@]43C)[C@@H]12`, the IC50 is reported as 29.6 µM.

Test system: CCRF-CEM
Assay: Cytotoxicity against human CCRF-CEM cells after 72 hrs by MTT assay
Type: functional, cell-based
Settings: not given

`CC(C)[C@@H]1CC[C@]2(C(=O)O)CC[C@]3(C)[C@H](CC[C@@H]4[C@@]5(C)CC(Br)(Br)C(=O)C(C)(C)[C@@H]5CC[C@]43C)[C@@H]12` and `CC(C)[C@@H]1CC[C@]2(C(=O)O)CC[C@]3(C)[C@H](CC[C@@H]4[C@@]5(C)CC(Br)C(=O)C(C)(C)[C@@H]5CC[C@]43C)[C@@H]12` (mixture of isomers) are the same in IC50: 1 µM for the first, 1 µM for the second.

With `C=C(C)[C@@H]1CC[C@]2(C(=O)O)CC[C@]3(C)[C@H](CC[C@@H]4[C@@]5(C)C/C(=C/O)C(=O)C(C)(C)[C@@H]5CC[C@]43C)[C@@H]12` the IC50 was 4 µM.

Test system: MRC5
Assay: Cytotoxicity against human MRC5 cells after 72 hrs by MTT assay
Type: cell-based
Settings: MRC5, 72 h
Outline: as §1

Compared with `CC(C)[C@@H]1CC[C@]2(C(=O)O)CC[C@]3(C)[C@H](CC[C@@H]4[C@@]5(C)CC(Br)(Br)C(=O)C(C)(C)[C@@H]5CC[C@]43C)[C@@H]12`, `CC(C)[C@@H]1CC[C@]2(C(=O)O)CC[C@]3(C)[C@H](CC[C@@H]4[C@@]5(C)CC(Br)C(=O)C(C)(C)[C@@H]5CC[C@]43C)[C@@H]12` (mixture of isomers) is 1.8-fold higher in IC50: 8 µM for the first, 14.6 µM for the second.

With `C=C(C)[C@@H]1CC[C@]2(C(=O)O)CC[C@]3(C)[C@H](CC[C@@H]4[C@@]5(C)C/C(=C/O)C(=O)C(C)(C)[C@@H]5CC[C@]43C)[C@@H]12` the IC50 was 29.9 µM.

Test system: not listed separately
Assay: Therapeutic index, ratio of IC50 for human BJ cells to IC50 for human K562 cells
Type: cell-based
Settings: BJ cells versus K562 cells, read-out: Ratio IC50

`CC(C)[C@@H]1CC[C@]2(C(=O)O)CC[C@]3(C)[C@H](CC[C@@H]4[C@@]5(C)CC(Br)(Br)C(=O)C(C)(C)[C@@H]5CC[C@]43C)[C@@H]12` and `CC(C)[C@@H]1CC[C@]2(C(=O)O)CC[C@]3(C)[C@H](CC[C@@H]4[C@@]5(C)CC(Br)C(=O)C(C)(C)[C@@H]5CC[C@]43C)[C@@H]12` (mixture of isomers) cannot be ordered by selectivity ratio: > 10 for the first, > 10 for the second.

With `C=C(C)[C@@H]1CC[C@]2(C(=O)O)CC[C@]3(C)[C@H](CC[C@@H]4[C@@]5(C)C/C(=C/O)C(=O)C(C)(C)[C@@H]5CC[C@]43C)[C@@H]12` the selectivity ratio was 6.6.

Test system: A549
Assay: Cytotoxicity against human A549 cells after 72 hrs by MTT assay
Type: functional, cell-based
Settings: A549, 72 h
Outline: as §1

`CC(C)[C@@H]1CC[C@]2(C(=O)O)CC[C@]3(C)[C@H](CC[C@@H]4[C@@]5(C)CC(Br)(Br)C(=O)C(C)(C)[C@@H]5CC[C@]43C)[C@@H]12` and `CC(C)[C@@H]1CC[C@]2(C(=O)O)CC[C@]3(C)[C@H](CC[C@@H]4[C@@]5(C)CC(Br)C(=O)C(C)(C)[C@@H]5CC[C@]43C)[C@@H]12` (mixture of isomers) are within 1.5-fold of each other in IC50: 8.4 µM for the first, 11.9 µM for the second.

`C=C(C)[C@@H]1CC[C@]2(C(=O)O)CC[C@]3(C)[C@H](CC[C@@H]4[C@@]5(C)C/C(=C/O)C(=O)C(C)(C)[C@@H]5CC[C@]43C)[C@@H]12` gave an IC50 of 17.6 µM.

Test system: not listed separately
Assay: Therapeutic index, ratio of IC50 for human BJ cells to IC50 for human CCRF-CEM cells
Type: cell-based
Settings: BJ cells versus CCRF-CEM cells, read-out: Ratio IC50

`CC(C)[C@@H]1CC[C@]2(C(=O)O)CC[C@]3(C)[C@H](CC[C@@H]4[C@@]5(C)CC(Br)(Br)C(=O)C(C)(C)[C@@H]5CC[C@]43C)[C@@H]12` and `CC(C)[C@@H]1CC[C@]2(C(=O)O)CC[C@]3(C)[C@H](CC[C@@H]4[C@@]5(C)CC(Br)C(=O)C(C)(C)[C@@H]5CC[C@]43C)[C@@H]12` (mixture of isomers) cannot be ordered by selectivity ratio: > 10 for the first, > 10 for the second.

With `C=C(C)[C@@H]1CC[C@]2(C(=O)O)CC[C@]3(C)[C@H](CC[C@@H]4[C@@]5(C)C/C(=C/O)C(=O)C(C)(C)[C@@H]5CC[C@]43C)[C@@H]12` the selectivity ratio was > 10.
